Laboratory results published in ChEMBL document CHEMBL1909532, “Comparative evaluation of two structurally related flavonoids, isoliquiritigenin and liquiritigenin, for their oral infection therapeutic potential” (J Nat Prod, 2011).
In brackets after ≈: the same amount, converted by molar mass. Activity calls are given as the source filed them. The calls are words filed in the database; no cut-off is given here.

Key:
U-937 [1] = test: Antiinflammatory activity in human U937 cells assessed as inhibition of LPS-induced of IL6 secretion at 5 ug/ml after 24 hrs by ELISA relative to control; format: functional
Outline: (§1)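 U937 monocytes differentiated with 10 ng/mL PMA for 48 h, then placed in RPMI-1% FBS. Pretreated 2 h with compound (0, 0.2, 1, 5 μg/mL), then stimulated with A. actinomycetemcomitans ATCC 29522 LPS (1 μg/mL) for 24 h. Cytokines and MMP-9 in supernatants measured by ELISA at 450 nm. Triplicates, two experiments, mean ± SD.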

U-937 [2] = test: Antiinflammatory activity in human U937 cells assessed as inhibition of LPS-induced MMP9 secretion at 5 ug/ml after 24 hrs by ELISA relative to control; format: functional; details: U-937, 24 h; outline: as §1
U-937 [3] = test: Antiinflammatory activity in human U937 cells assessed as inhibition of LPS-induced IL1-beta secretion at 5 ug/ml after 24 hrs by ELISA relative to control; format: functional; outline: as §1
Prevotella intermedia [4] = test: Antibacterial activity against Prevotella intermedia ATCC 25611 by microdilution technique in presence of 1% fetal bovine serum; format: functional, organism-based
Outline: (§2)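 Broth microdilution growth assay, repeated in medium supplemented with 1% fetal bovine serum or with 10% unstimulated whole saliva.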

[5] = target: Matrix metalloproteinase-9 (Homo sapiens) (UniProt P14780); test: Inhibition of human MMP9 assessed as remaining activity at 25 ug/ml after 4 hrs by fluorimetric analysis relative to control
Outline: (§3)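 Active human recombinant MMP-9 (final 100 ng/mL) in TCNB buffer (50 mM Tris-HCl, 10 mM CaCl2, 150 mM NaCl, 0.05% Brij35, pH 7.5) with fluorescein-conjugated DQ gelatin (stock 1 mg/mL); compound final 0, 5, 25 or 100 μg/mL. Incubated 4 h at 37 °C in the dark; fluorescence at ex 490/em 520 nm.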

U-937 [6] = test: Antiinflammatory activity in human U937 cells assessed as inhibition of LPS-induced IL1-beta secretion at 0.2 ug/ml after 24 hrs by ELISA relative to control; format: functional, cell-based; outline: as §1
Porphyromonas gingivalis [7] = test: Antibacterial activity against Porphyromonas gingivalis ATCC 33277 by microdilution technique; format: functional
Outline: (§4)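 Broth microdilution against each strain; MIC read as lowest concentration with no growth. Growth also expressed as percent of compound-free control (set to 100%). Triplicate assays, two independent experiments, mean ± SD; Student's t test, p < 0.01.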

[8] = target: T1, Collagenase (Porphyromonas gingivalis) (UniProt P33437); test: Inhibition of Porphyromonas gingivalis ATCC 33277 collagenase assessed as remaining activity at 100 ug/ml after 4 hrs by fluorimetric analysis relative to control
T1 sequence (whole entry): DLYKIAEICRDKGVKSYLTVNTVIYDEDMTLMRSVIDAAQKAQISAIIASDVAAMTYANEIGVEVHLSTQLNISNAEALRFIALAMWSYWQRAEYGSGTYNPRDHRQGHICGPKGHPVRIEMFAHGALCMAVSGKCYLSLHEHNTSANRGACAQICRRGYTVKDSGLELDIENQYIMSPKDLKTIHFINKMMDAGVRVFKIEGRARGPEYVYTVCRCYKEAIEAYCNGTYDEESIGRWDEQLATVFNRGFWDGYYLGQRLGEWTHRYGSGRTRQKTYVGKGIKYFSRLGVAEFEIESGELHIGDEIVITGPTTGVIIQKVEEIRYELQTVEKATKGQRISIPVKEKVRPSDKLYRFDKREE
Outline: (§5)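 Two-day P. gingivalis ATCC 33277 culture supernatant incubated with fluorescein-conjugated DQ type I collagen (stock 100 μg/mL) in TCNB buffer, compound final 0, 5, 25 or 100 μg/mL. Incubated 4 h in the dark at room temperature, then fluorescence read. Triplicates, mean ± SD.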

Porphyromonas gingivalis [9] = test: Antibacterial activity against Porphyromonas gingivalis ATCC 33277 by microdilution technique in presence of 10% unstimulated whole salive; format: functional, organism-based; outline: as §2
Porphyromonas gingivalis [10] = test: Bactericidal activity against Porphyromonas gingivalis ATCC 33277 at 40 ug/ml by microdilution technique; format: functional, organism-based
Outline: (§6)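 MBC: aliquots from wells without visible growth spread on agar plates and incubated five days under appropriate conditions; MBC is the lowest concentration giving no colonies.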

U-937 [11] = test: Antiinflammatory activity in human U937 cells assessed as inhibition of LPS-induced TNFalpha secretion after 24 hrs by ELISA; format: functional, cell-based; outline: as §1
U-937 [12] = test: Antiinflammatory activity in human U937 cells assessed as inhibition of LPS-induced TNFalpha secretion at 5 ug/ml after 24 hrs by ELISA relative to control; format: functional; details: U-937, 24 h; outline: as §1
[13] = target: T1, Collagenase (Porphyromonas gingivalis); test: Inhibition of Porphyromonas gingivalis ATCC 33277 collagenase assessed as remaining activity at 25 ug/ml after 4 hrs by fluorimetric analysis relative to control; outline: as §5
U-937 [14] = test: Antiinflammatory activity in human U937 cells assessed as inhibition of LPS-induced CCL5 secretion after 24 hrs by ELISA; format: functional, cell-based; outline: as §1
U-937 [15] = test: Antiinflammatory activity in human U937 cells assessed as inhibition of LPS-induced IL6 secretion at 0.2 ug/ml after 24 hrs by ELISA relative to control; format: functional, cell-based; outline: as §1
Fusobacterium nucleatum [16] = test: Antibacterial activity against Fusobacterium nucleatum ATCC 25586 by microdilution technique in presence of 1% fetal bovine serum; format: functional, organism-based; outline: as §2
Fusobacterium nucleatum [17] = test: Antibacterial activity against Fusobacterium nucleatum ATCC 25586 by microdilution technique in presence of 10% unstimulated whole salive; format: functional, organism-based; outline: as §2
Prevotella intermedia [18] = test: Antibacterial activity against Prevotella intermedia ATCC 25611 by microdilution technique; format: functional; outline: as §4
Prevotella intermedia [19] = test: Antibacterial activity against Prevotella intermedia ATCC 25611 by microdilution technique in presence of 10% unstimulated whole salive; format: functional, organism-based; outline: as §2
[20] = target: Matrix metalloproteinase-9 (Homo sapiens) (UniProt P14780); test: Inhibition of human MMP9 assessed as remaining activity at 5 ug/ml after 4 hrs by fluorimetric analysis relative to control; outline: as §3
[21] = target: T1, Collagenase (Porphyromonas gingivalis); test: Inhibition of Porphyromonas gingivalis ATCC 33277 collagenase assessed at 100 ug/ml after 4 hrs by fluorimetric analysis relative to control; outline: as §5
Prevotella intermedia [22] = test: Bactericidal activity against Prevotella intermedia ATCC 25611 at 20 ug/ml by microdilution technique; format: functional, organism-based; outline: as §6
[23] = target: Transcription factor p65 (Homo sapiens) (UniProt Q04206); test: Inhibition of LPS-induced NF-kappaB p65 activation in human U937 cells at 5 ug/ml after 1 hr relative to control; format: cell-based; details: U-937
Outline: (§7)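 PMA-differentiated U937 macrophages pretreated with compound (5 μg/mL) for 1 h, then given LPS (1 μg/mL) for 1 h at 37 °C. Whole-cell extracts adjusted to 1 mg/mL protein. NF-κB p65 and AP-1 activation measured by TransAM kits; controls had no pretreatment.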

Porphyromonas gingivalis [24] = test: Antibacterial activity against Porphyromonas gingivalis ATCC 33277 by microdilution technique in presence of 1% fetal bovine serum; format: functional, organism-based; outline: as §2
U-937 [25] = test: Antiinflammatory activity in human U937 cells assessed as inhibition of LPS-induced IL6 secretion after 24 hrs by ELISA; format: functional, cell-based; outline: as §1
U-937 [26] = test: Cytotoxicity against human U937 cells assessed as loss of cell viability by MTT assay; format: cell-based
Outline: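 PMA-differentiated U937 macrophages exposed to LPS or compound (up to 5 μg/mL) under the 24 h stimulation protocol; viability checked by MTT assay.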

[27] = target: Matrix metalloproteinase-9 (Homo sapiens) (UniProt P14780); test: Inhibition of human MMP9 assessed as remaining activity at 100 ug/ml after 4 hrs by fluorimetric analysis relative to control; outline: as §3
[28] = target: Transcription factor Jun (Homo sapiens) (UniProt P05412); test: Inhibition of LPS-induced AP-1 activation in human U937 cells at 5 ug/ml after 1 hr relative to control; format: cell-based; details: U-937; outline: as §7
U-937 [29] = test: Antiinflammatory activity in human U937 cells assessed as inhibition of LPS-induced IL1-beta secretion after 24 hrs by ELISA; format: functional, cell-based; outline: as §1
U-937 [30] = test: Antiinflammatory activity in human U937 cells assessed as inhibition of LPS-induced IL8 secretion after 24 hrs by ELISA; format: functional, cell-based; outline: as §1
U-937 [31] = test: Antiinflammatory activity in human U937 cells assessed as inhibition of LPS-induced CCL5 secretion at 5 ug/ml after 24 hrs by ELISA relative to control; format: functional; outline: as §1
Fusobacterium nucleatum [32] = test: Antibacterial activity against Fusobacterium nucleatum ATCC 25586 at 40 ug/ml assessed as growth inhibition by microdilution technique relative to untreated control; format: functional; details: read-out: GI; outline: as §4
Fusobacterium nucleatum [33] = test: Antibacterial activity against Fusobacterium nucleatum ATCC 25586 by microdilution technique; format: functional, organism-based; outline: as §4
U-937 [34] = test: Antiinflammatory activity in human U937 cells assessed as inhibition of LPS-induced IL8 secretion at 5 ug/ml after 24 hrs by ELISA relative to control; format: functional; details: U-937, 24 h; outline: as §1
[35] = target: T1, Collagenase (Porphyromonas gingivalis); test: Inhibition of Porphyromonas gingivalis ATCC 33277 collagenase assessed as remaining activity at 5 ug/ml after 4 hrs by fluorimetric analysis relative to control; outline: as §5
Prevotella intermedia [36] = test: Antibacterial activity against Prevotella intermedia ATCC 25611 assessed as growth inhibition at 5 ug/ml by microdilution technique relative to untreated control; format: functional; details: read-out: GI; outline: as §4
Prevotella intermedia [37] = test: Antibacterial activity against Prevotella intermedia ATCC 25611 at 40 ug/ml assessed as growth inhibition by microdilution technique relative to untreated control; format: functional; details: read-out: GI; outline: as §4

Sequence of Matrix metalloproteinase-9 (Homo sapiens) (P14780 whole entry): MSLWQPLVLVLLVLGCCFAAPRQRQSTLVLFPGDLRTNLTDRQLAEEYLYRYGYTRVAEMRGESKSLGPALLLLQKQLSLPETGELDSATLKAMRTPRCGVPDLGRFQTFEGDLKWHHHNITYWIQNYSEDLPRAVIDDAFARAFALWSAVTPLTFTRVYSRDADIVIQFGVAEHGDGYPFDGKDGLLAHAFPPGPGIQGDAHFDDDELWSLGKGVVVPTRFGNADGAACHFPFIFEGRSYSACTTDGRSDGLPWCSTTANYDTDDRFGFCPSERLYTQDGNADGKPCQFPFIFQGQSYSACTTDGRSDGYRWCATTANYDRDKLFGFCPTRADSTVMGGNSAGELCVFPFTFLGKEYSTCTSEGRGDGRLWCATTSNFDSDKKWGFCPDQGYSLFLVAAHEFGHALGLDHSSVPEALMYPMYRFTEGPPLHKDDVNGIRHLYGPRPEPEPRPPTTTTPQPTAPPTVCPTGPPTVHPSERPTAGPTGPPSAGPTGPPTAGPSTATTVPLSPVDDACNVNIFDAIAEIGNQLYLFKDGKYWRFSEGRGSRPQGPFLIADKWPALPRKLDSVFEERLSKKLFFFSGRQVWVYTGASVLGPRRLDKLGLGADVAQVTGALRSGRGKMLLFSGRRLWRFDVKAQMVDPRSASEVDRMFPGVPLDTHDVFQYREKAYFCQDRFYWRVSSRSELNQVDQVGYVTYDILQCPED
Sequence of Transcription factor Jun (Homo sapiens) (P05412 whole entry): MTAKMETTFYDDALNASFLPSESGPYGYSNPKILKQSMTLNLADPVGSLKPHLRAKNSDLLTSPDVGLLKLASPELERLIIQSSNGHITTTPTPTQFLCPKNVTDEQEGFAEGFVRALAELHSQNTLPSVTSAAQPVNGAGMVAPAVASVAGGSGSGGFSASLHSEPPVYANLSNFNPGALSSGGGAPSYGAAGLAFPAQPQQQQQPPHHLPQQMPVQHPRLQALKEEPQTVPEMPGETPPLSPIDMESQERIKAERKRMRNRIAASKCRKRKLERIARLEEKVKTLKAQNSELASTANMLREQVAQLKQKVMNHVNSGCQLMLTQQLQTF
Sequence of Transcription factor p65 (Homo sapiens) (Q04206 whole entry): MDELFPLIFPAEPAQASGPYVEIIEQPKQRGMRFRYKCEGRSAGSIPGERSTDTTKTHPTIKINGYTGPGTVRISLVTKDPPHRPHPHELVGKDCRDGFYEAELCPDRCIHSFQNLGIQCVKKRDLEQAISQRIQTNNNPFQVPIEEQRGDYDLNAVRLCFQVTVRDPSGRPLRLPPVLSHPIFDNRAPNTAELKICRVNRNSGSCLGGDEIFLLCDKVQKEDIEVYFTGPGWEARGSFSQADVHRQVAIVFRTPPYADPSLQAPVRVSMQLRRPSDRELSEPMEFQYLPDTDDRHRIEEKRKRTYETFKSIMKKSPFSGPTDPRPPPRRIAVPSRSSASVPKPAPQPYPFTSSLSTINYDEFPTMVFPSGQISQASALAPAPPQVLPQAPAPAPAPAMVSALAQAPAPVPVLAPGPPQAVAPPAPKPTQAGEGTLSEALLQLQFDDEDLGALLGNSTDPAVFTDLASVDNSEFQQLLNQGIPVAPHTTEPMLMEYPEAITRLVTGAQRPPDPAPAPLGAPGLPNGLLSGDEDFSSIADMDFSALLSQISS

Q: What does the source list for `O=C(/C=C/c1ccc(O)cc1)c1ccc(O)cc1O` [ISOLIQUIRITIGENIN]?
A: inhibition (U-937 [1]): Active; inhibition at 5 µg/mL (U-937 [2]): 89%; inhibition (U-937 [3]): Active; Activity (Prevotella intermedia [4]): Active; Activity [5]: 91%; inhibition (U-937 [6]): Active; Activity (Porphyromonas gingivalis [7]): Dose-dependent effect; MIC (Porphyromonas gingivalis [7]): 40 µg/mL (≈ 156 µM); Activity [8]: 48%; Activity (Porphyromonas gingivalis [9]): Active; inhibition (Porphyromonas gingivalis [10]): inactive; inhibition (U-937 [11]): Dose-dependent effect; inhibition at 5 µg/mL (U-937 [12]): 87%; Activity [13]: 78%; inhibition (U-937 [14]): Dose-dependent effect; inhibition (U-937 [15]): Active; Activity (Fusobacterium nucleatum [16]): Active; Activity (Fusobacterium nucleatum [17]): Active; Activity (Prevotella intermedia [18]): Dose-dependent effect; MIC (Prevotella intermedia [18]): 10 µg/mL (≈ 39 µM); Activity (Prevotella intermedia [19]): Active; Activity [20]: 97%; inhibition [21]: 52%; inhibition (Prevotella intermedia [22]): Active; inhibition [23]: Active; Activity (Porphyromonas gingivalis [24]): Active; inhibition (U-937 [25]): Dose-dependent effect; Activity (U-937 [26]): Non-toxic; Activity [27]: 67%; inhibition [28]: Active; inhibition (U-937 [29]): Dose-dependent effect; inhibition (U-937 [30]): Dose-dependent effect; inhibition (U-937 [31]): Active; inhibition of growth at 40 µg/mL (Fusobacterium nucleatum [32]): 70%; Activity (Fusobacterium nucleatum [33]): Dose-dependent effect; inhibition at 5 µg/mL (U-937 [34]): 34%; Activity [35]: 82%; inhibition of growth at 5 µg/mL (Prevotella intermedia [36]): 58%

Q: Which results are given for `O=C1C[C@@H](c2ccc(O)cc2)Oc2cc(O)ccc21` [LIQUIRTIGENIN]?
A: inhibition at 5 µg/mL (U-937 [1]; U-937, 24 h): 23%; inhibition at 5 µg/mL (U-937 [2]): 24%; inhibition at 5 µg/mL (U-937 [3]; U-937, 24 h): 34%; Activity (Prevotella intermedia [4]): Active; Activity [5]: 95%; Activity [8]: 79%; inhibition of growth at 40 µg/mL (Prevotella intermedia [37]): 85%; inhibition at 5 µg/mL (U-937 [12]): 17%; Activity [13]: 82%; Activity (Prevotella intermedia [19]): Active; Activity [20]: 95%; inhibition [21]: 21%; inhibition [23]: 39%; Activity (U-937 [26]): Non-toxic; Activity [27]: 87%; inhibition [28]: 20%; inhibition at 5 µg/mL (U-937 [31]; U-937, 24 h): 24%; inhibition at 5 µg/mL (U-937 [34]): 11%; Activity [35]: 83%
